Key:
[1] = target: T1, Thymidylate synthase (Lactobacillus casei) (UniProt P00469); assay: Inactivation of thymidylate synthetase measured as kobs at a dose 10.0, pH 6.8, 30 degrees Centigrade; conditions: Lacticaseibacillus casei
T1 sequence (whole entry): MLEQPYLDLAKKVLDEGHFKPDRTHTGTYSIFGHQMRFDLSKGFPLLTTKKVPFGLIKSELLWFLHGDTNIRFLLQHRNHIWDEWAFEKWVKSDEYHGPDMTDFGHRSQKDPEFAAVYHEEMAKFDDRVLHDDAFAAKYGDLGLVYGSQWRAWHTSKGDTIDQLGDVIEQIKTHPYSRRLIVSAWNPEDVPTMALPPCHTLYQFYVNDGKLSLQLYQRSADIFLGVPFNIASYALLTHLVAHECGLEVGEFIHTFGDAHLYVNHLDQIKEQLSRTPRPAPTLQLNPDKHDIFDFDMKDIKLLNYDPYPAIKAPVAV
Method in brief: (§1)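 Thymidylate synthetase from methotrexate-resistant Lactobacillus casei, activated by dialysis against 0.1 M potassium phosphate pH 6.8 with 50 mM mercaptoethanol, then freed of thiol on Sephadex G-25. Enzyme at 0.1–0.4 μM preincubated at 30 °C in 6 mM potassium phosphate pH 6.8, 3 mM MgCl2, 0.12 mM EDTA with inhibitor, with or without substrate for protection. Aliquots were taken over time and assayed.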

[2] = target: T1, Thymidylate synthase (Lactobacillus casei); assay: Inactivation of thymidylate synthetase measured as kobs at a dose 5.56, pH 6.8, 30 degrees Centigrade; conditions: Lacticaseibacillus casei; method in brief: as §1
[3] = target: T1, Thymidylate synthase (Lactobacillus casei); assay: Substrate concentration measured for Inactivation of thymidylate synthetase at a dose 10.0 pH 6.8, 30 degrees Centigrade; conditions: Lacticaseibacillus casei; method in brief: as §1
[4] = target: T1, Thymidylate synthase (Lactobacillus casei); assay: Substrate concentration measured for Inactivation of thymidylate synthetase at a dose 5.56, pH 6.8, 30 degrees Centigrade; conditions: Lacticaseibacillus casei; method in brief: as §1
[5] = target: T1, Thymidylate synthase (Lactobacillus casei); assay: Inactivation of thymidylate synthetase measured as kobs at a dose 3.0 pH 6.8, 30 degrees Centigrade; conditions: Lacticaseibacillus casei
Method in brief: (§2)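 L. casei (methotrexate-resistant) thymidylate synthetase, activated in 50 mM 2-mercaptoethanol, then freed of thiol on Sephadex G-25 in 0.05 M phosphate pH 6.8; 0.1–0.4 μM enzyme preincubated at 30 °C with inhibitor in 6 mM potassium phosphate pH 6.8, 3 mM MgCl2, 0.12 mM EDTA. Aliquots at 0–50 s assayed 60 s with 50 μM [5-3H]dUMP; ln % activity vs time gives kobs.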

[6] = target: T1, Thymidylate synthase (Lactobacillus casei); assay: Inactivation of thymidylate synthetase measured as k2 at 6.8 pH 30 degrees Celsius temp; conditions: Lacticaseibacillus casei; method in brief: as §2
[7] = target: T1, Thymidylate synthase (Lactobacillus casei); assay: Inactivation of thymidylate synthetase measured as kobs at a dose 30.0.0 pH 6.8, 30 degrees Centigrade; conditions: Lacticaseibacillus casei; method in brief: as §2
[8] = target: T1, Thymidylate synthase (Lactobacillus casei); assay: Inactivation of thymidylate synthetase measured as kobs at a dose 10.0 pH 6.8, 30 degrees Centigrade; conditions: Lacticaseibacillus casei; method in brief: as §2
[9] = target: T1, Thymidylate synthase (Lactobacillus casei); assay: Inactivation of thymidylate synthetase measured as kobs at a dose 1.0 pH 6.8, 30 degrees Centigrade; conditions: Lacticaseibacillus casei; method in brief: as §2
[10] = target: T1, Thymidylate synthase (Lactobacillus casei); assay: Inactivation of thymidylate synthetase measured as k2 at 7 pH 4 degrees Celsius temp; conditions: Lacticaseibacillus casei
Thymidylate synthase [11] = target: T2, Thymidylate synthase (Lactobacillus casei, UniProt P00469); assay: Inactivation of thymidylate synthetase measured asKi at 6.8 pH 30 degrees Celsius temp; parameters: species or system Lacticaseibacillus casei; method in brief: as §2
T2 sequence (P00469 whole entry): T1 sequence (whole entry)

[12] = target: T1, Thymidylate synthase (Lactobacillus casei); assay: Inactivation of thymidylate synthetase measur as kcat at 6.8 pH 30 degrees Celsius temp; conditions: Lacticaseibacillus casei; method in brief: as §1
[13] = target: T1, Thymidylate synthase (Lactobacillus casei); assay: Inactivation of thymidylate synthetase measured as kcat at 6.8 pH 30 degrees Centigrade temp; conditions: Lacticaseibacillus casei; method in brief: as §2
[14] = target: T1, Thymidylate synthase (Lactobacillus casei); assay: Inactivation of thymidylate synthetase measured as k2 at 7 pH 24 degrees Celsius temp; conditions: Lacticaseibacillus casei
[15] = target: T1, Thymidylate synthase (Lactobacillus casei); assay: Inactivation of thymidylate synthetase measured as kobs at 0.6 pH 30 degrees Celsius temp; conditions: Lacticaseibacillus casei; method in brief: as §1
[16] = target: T1, Thymidylate synthase (Lactobacillus casei); assay: Substrate concentration measured for Inactivation of thymidylate synthetase at a dose 0.6, pH 6.8, 30 degrees Centigrade; conditions: Lacticaseibacillus casei; method in brief: as §1
[17] = target: T1, Thymidylate synthase (Lactobacillus casei); assay: Substrate concentration measured for Inactivation of thymidylate synthetase at a dose 2.0 pH 6.8, 30 degrees Centigrade; conditions: Lacticaseibacillus casei; method in brief: as §1
[18] = target: T1, Thymidylate synthase (Lactobacillus casei); assay: Inactivation of thymidylate synthetase measured as kobs at 2.0 pH 30 degrees Celsius temp; conditions: Lacticaseibacillus casei; method in brief: as §1
Thymidylate synthase [19] = target: T2, Thymidylate synthase; assay: Inactivation of thymidylate synthetase measured as Ki at 6.8 pH 30 degrees Celsius temp; parameters: species or system Lacticaseibacillus casei; method in brief: as §2

Which results are given for `O=C1C=CC(=O)C(c2cn([C@H]3C[C@H](O)[C@@H](CO)O3)c(=O)[nH]c2=O)=C1`?
k obs [1]: 0.0048 s⁻¹; k obs [2]: 0.0029 s⁻¹; Substrate [3]: 0 µM; Substrate [4]: 0 µM

How did the k obs [5] turn out when `O=C1C=CC(=O)C(c2ccccc2)=C1` was run?
The k obs was 0.007 s⁻¹.

What about the k2 [6] of the same molecule?
The k2 was 2600.

And the k obs [7]?
The k obs was 0.078 s⁻¹.

What about the k obs [8] of the same molecule?
The k obs was 0.025 s⁻¹.

And the k obs [9]?
The k obs was 0.0034 s⁻¹.

How did the k2 [10] turn out when `CCN1C(=O)C=CC1=O` was run?
The k2 was 13 M⁻¹.

What does the source list for `O=c1[nH]c(=O)n([C@H]2C[C@H](O)[C@@H](COP(=O)(O)O)O2)cc1[N+](=O)[O-]` [5-NITRO-DUMP]?
k2 [6]: 300000 M⁻¹ s⁻¹; Ki (Thymidylate synthase [11]): 0.5 µM; k cat [12]: 0.146 s⁻¹

Which k cat [13] does the source give for `O=C(CBr)c1cn(C2CC(O)C(OP(=O)(O)O)O2)c(=O)[nH]c1=O` (centres undefined) here?
The k cat was 0.065 s⁻¹.

What about the k2 [6] of the same molecule?
Its k2 is 32000.

And the Ki (Thymidylate synthase [11])?
Its Ki is 2 µM.

`NC(=O)CI` was tested. Which k2 [14] did it give?
The k2 was 7 M⁻¹.

Which results are given for `O=C1C=CC(=O)C=C1`?
k obs [15]: 0.0025 s⁻¹; Substrate [16]: 0 µM; Substrate [17]: 0 µM; k obs [18]: 0.0126 s⁻¹

What does the source list for `O=C(CBr)c1cn([C@H]2C[C@H](O)[C@@H](COP(=O)(O)O)O2)c(=O)[nH]c1=O`?
Ki (Thymidylate synthase [19]): 4 µM; k cat [13]: 0.0025 s⁻¹; k2 [6]: 600 M⁻¹ s⁻¹

Reference: ChEMBL document CHEMBL1122243, “5-p-benzoquinonyl-2'-deoxyuridine 5'-phosphate: a possible mechanism-based inhibitor of thymidylate synthetase” (J Med Chem, 1983)
